Results: ChEMBL document CHEMBL1121573, “2-(Aminomethyl)phenols, a new class of saluretic agents. 1. Effects of nuclear substitution” (J Med Chem, 1980)
Values joined by “and” are separate entries in the source; they are usually repeats but may differ in a detail not shown here. Equal entries are not always repeated.

Tested on: Canis familiaris
Assay: Compound administered intravenously at a dose of 5 mg/kg was evaluated for salidiuretic activity measured as sodium ion excretion in Dog; Value ranges from 600-799
Type: ADME, organism-based, Canis lupus familiaris, Urine
Parameters: dose 5 mg/kg, route intravenous; unit not given beside the values
Conditions: in vivo, iv
Outline: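 Conditioned female mongrel dogs, postabsorptive, water-loaded (500 mL po) 1 h before sodium pentobarbital anesthesia (30 mg/kg iv). Bladder catheter; creatinine 4 g sc; phosphate–mannitol buffer pH 7.4 infused (3.0 mL/min) throughout. […] Urine Na+ measured; response scored 0–6.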

Structure (SMILES)	Diuretic activity
Cc1c(Cl)cc(I)c(O)c1CN.Cl	600

Tested on: not listed separately
Assay: Compound administered orally at a dose of 5 mg/kg was evaluated for salidiuretic activity measured as sodium ion excretion in Rat
Type: organism-based
Parameters: dose 5 mg/kg
Conditions: Urine
Outline: (§1)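 Female Charles-River rats (150–170 g), overnight on sugar diet with water ad libitum. Compound dissolved in DMF, diluted with water containing Tween 80 (final 4% DMF), given po in 5.0 mL; concurrent vehicle placebo. Three rats per metabolism cage; 0–5 h urine analysed for Na+, K+, Cl-. Values: mequiv × 100 per cage, geometric means of three cages per dose; scored 0–6 by Na+.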

Structure (SMILES)	Diuretic activity
NS(=O)(=O)c1cc2c(cc1Cl)NCNS2(=O)=O [HYDROCHLOROTHIAZIDE]	0.4
Cc1c(Cl)cc(I)c(O)c1CN.Cl	0.5

Species on record: Rattus norvegicus
Assay: Time taken for the decrease in arterial pressure was measured
Type: functional, Artery
Conditions: not given

Structure (SMILES)	Duration
NS(=O)(=O)c1cc2c(cc1Cl)NCNS2(=O)=O [HYDROCHLOROTHIAZIDE]	>8 h and 12 h

Tested on: Canis familiaris
Assay: Oral diuretic activity was evaluated by measuring Na+ excretion in dog at 10 mg/kg after ip administration (0-6 hr)
Type: ADME, organism-based, Canis lupus familiaris, Urine
Parameters: dose 10 mg/kg, route intraperitoneal
Conditions: in vivo
Outline: (§2)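 Spontaneous urine was pooled with bladder urine collected by catheterization at 6 h. Volume was measured and Na+, K+ and Cl− were determined by standard methods. Values are geometric means.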

Structure (SMILES)	Diuretic activity
NS(=O)(=O)c1cc2c(cc1Cl)NCNS2(=O)=O [HYDROCHLOROTHIAZIDE]	19.6

Tested on: Canis familiaris
Assay: Oral diuretic activity was evaluated by measuring Na+ excretion in dog at 5 mg/kg after ip administration (0-6 hr)
Type: ADME, organism-based, Canis lupus familiaris, Urine
Parameters: dose 5 mg/kg, route intraperitoneal
Conditions: in vivo
Outline: as §2

Structure (SMILES)	Diuretic activity
NS(=O)(=O)c1cc2c(cc1Cl)NCNS2(=O)=O [HYDROCHLOROTHIAZIDE]	18.8

Tested on: Canis familiaris
Assay: Oral diuretic activity was evaluated by measuring Na+ excretion in dog at 1 mg/kg after ip administration (0-6 hr)
Type: ADME, organism-based, Canis lupus familiaris, Urine
Parameters: dose 1 mg/kg, route intraperitoneal
Conditions: in vivo
Outline: as §2

Structure (SMILES)	Diuretic activity
NS(=O)(=O)c1cc2c(cc1Cl)NCNS2(=O)=O [HYDROCHLOROTHIAZIDE]	16.4

Tested on: Rattus norvegicus
Assay: Evaluated for salidiuretic activity measured as sodium ion excretion in Rat, administered orally at a dose of 50 mg/kg
Type: functional, Urine
Parameters: unit not given beside the values
Conditions: route oral
Outline: as §1

Structure (SMILES)	Diuretic activity
NS(=O)(=O)c1cc2c(cc1Cl)NCNS2(=O)=O [HYDROCHLOROTHIAZIDE]	1.8
Cc1c(Cl)cc(I)c(O)c1CN.Cl	2.4

Tested on: Canis familiaris
Assay: Oral diuretic activity was evaluated by measuring K+ excretion in dog at 0.3 mg/kg after […] (0-6 hr)
Type: ADME, organism-based, Canis lupus familiaris, Urine
Parameters: dose 0.3 mg/kg, route intraperitoneal
Conditions: in vivo

Structure (SMILES)	Diuretic activity
NS(=O)(=O)c1cc2c(cc1Cl)NCNS2(=O)=O [HYDROCHLOROTHIAZIDE]	1.98

Tested on: Canis familiaris
Assay: Oral diuretic activity was evaluated by measuring Cl- excretion in dog at 1 mg/kg after […] (0-6 hr)
Type: ADME, organism-based, Canis lupus familiaris, Urine
Parameters: dose 1 mg/kg, route intraperitoneal
Conditions: in vivo

Structure (SMILES)	Diuretic activity
NS(=O)(=O)c1cc2c(cc1Cl)NCNS2(=O)=O [HYDROCHLOROTHIAZIDE]	22

Tested on: Rattus norvegicus
Assay: Oral diuretic activity was evaluated by measuring K+ excretion in Rat at 27 mg/kg […] (0-5 hr)
Type: ADME, organism-based, Urine
Parameters: dose 27 mg/kg
Conditions: not given
Outline: (§3)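 Female Charles-River rats (150–170 g) were kept overnight on a sugar diet with water ad libitum. Test substance was dissolved in DMF and diluted with water containing Tween 80 to a final 4% DMF vehicle, then given po in 5.0 mL. Rats were housed three per metabolism cage, and 0–5 h urine was assayed for Na⁺, K⁺ and Cl⁻ alongside concurrent placebo groups. Values are mequiv × 100 per cage, geometric means of three cages per dose.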

Structure (SMILES)	Diuretic activity
NS(=O)(=O)c1cc2c(cc1Cl)NCNS2(=O)=O [HYDROCHLOROTHIAZIDE]	0.34

Tested on: Rattus norvegicus
Assay: Oral diuretic activity was evaluated by measuring Cl- excretion in Rat at 27 mg/kg […] (0-5 hr)
Type: ADME, organism-based, Urine
Parameters: dose 27 mg/kg
Conditions: in vivo

Structure (SMILES)	Diuretic activity
NS(=O)(=O)c1cc2c(cc1Cl)NCNS2(=O)=O [HYDROCHLOROTHIAZIDE]	1.56

Tested on: Canis familiaris
Assay: Oral diuretic activity was evaluated by measuring Na+ excretion in dog at 0.3 mg/kg after ip administration (0-6 hr)
Type: ADME, organism-based, Canis lupus familiaris, Urine
Parameters: dose 0.3 mg/kg, route intraperitoneal
Conditions: in vivo
Outline: as §2

Structure (SMILES)	Diuretic activity
NS(=O)(=O)c1cc2c(cc1Cl)NCNS2(=O)=O [HYDROCHLOROTHIAZIDE]	5.4

Tested on: Canis familiaris
Assay: Oral diuretic activity was evaluated by measuring Cl- excretion in dog at 10 mg/kg after […] (0-6 hr)
Type: ADME, organism-based, Canis lupus familiaris, Urine
Parameters: dose 10 mg/kg, route intraperitoneal
Conditions: in vivo

Structure (SMILES)	Diuretic activity
NS(=O)(=O)c1cc2c(cc1Cl)NCNS2(=O)=O [HYDROCHLOROTHIAZIDE]	22.9

Tested on: Canis familiaris
Assay: Salidiuretic activity in dog following i.v. dosing at 5 mg/kg
Type: functional, Canis lupus familiaris, Urine
Parameters: unit not given beside the values
Conditions: route intravenous
Outline: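 Conditioned female mongrel dogs, postabsorptive, got a 500 mL oral water load 1 h before pentobarbital anesthesia (30 mg/kg iv). After replicate 15-min control collections, compound was given as an iv stat injection.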

Structure (SMILES)	Diuretic activity
NS(=O)(=O)c1cc2c(cc1Cl)NCNS2(=O)=O [HYDROCHLOROTHIAZIDE]	250

Tested on: Rattus norvegicus
Assay: Maximum fall in mean arterial blood pressure was measured in SH rats when compound was administered at 20 mg/kg perorally
Type: functional
Conditions: route oral

Structure (SMILES)	MAP [mmHg]
NS(=O)(=O)c1cc2c(cc1Cl)NCNS2(=O)=O [HYDROCHLOROTHIAZIDE]	25

Tested on: Rattus norvegicus
Assay: Compound administered orally at a dose of 81 mg/kg was evaluated for salidiuretic activity measured as sodium ion excretion in Rat
Type: ADME, organism-based, Urine
Parameters: dose 81 mg/kg, route oral; unit not given beside the values
Conditions: in vivo, po
Outline: as §1

Structure (SMILES)	Diuretic activity
NS(=O)(=O)c1cc2c(cc1Cl)NCNS2(=O)=O [HYDROCHLOROTHIAZIDE]	2.4
Cc1c(Cl)cc(I)c(O)c1CN.Cl	2.9

Tested on: Rattus norvegicus
Assay: Maximum fall in mean arterial blood pressure was measured in SH rats when compound was administered at 40 mg/kg perorally
Type: functional
Conditions: route oral

Structure (SMILES)	MAP [mmHg]
NS(=O)(=O)c1cc2c(cc1Cl)NCNS2(=O)=O [HYDROCHLOROTHIAZIDE]	26

Tested on: Rattus norvegicus
Assay: Oral diuretic activity was evaluated by measuring K+ excretion in Rat at 9 mg/kg […] (0-5 hr)
Type: ADME, organism-based, Urine
Parameters: dose 9 mg/kg
Conditions: not given
Outline: as §3

Structure (SMILES)	Diuretic activity
NS(=O)(=O)c1cc2c(cc1Cl)NCNS2(=O)=O [HYDROCHLOROTHIAZIDE]	0.38

Tested on: Canis familiaris
Assay: Oral diuretic activity was evaluated by measuring K+ excretion in dog at 5 mg/kg after ip administration (0-6 hr)
Type: ADME, organism-based, Canis lupus familiaris, Urine
Parameters: dose 5 mg/kg, route intraperitoneal
Conditions: in vivo
Outline: as §2

Structure (SMILES)	Diuretic activity
NS(=O)(=O)c1cc2c(cc1Cl)NCNS2(=O)=O [HYDROCHLOROTHIAZIDE]	7.4

Tested on: not listed separately
Assay: Evaluated for salidiuretic activity measured as sodium ion excretion in Rat, administered orally at a dose of 16.5 mg/kg
Type: organism-based
Parameters: dose 16.5 mg/kg
Conditions: Urine
Outline: as §1

Structure (SMILES)	Diuretic activity
NS(=O)(=O)c1cc2c(cc1Cl)NCNS2(=O)=O [HYDROCHLOROTHIAZIDE]	0.6
Cc1c(Cl)cc(I)c(O)c1CN.Cl	1.4

Tested on: Rattus norvegicus
Assay: Oral diuretic activity was evaluated by measuring K+ excretion in Rat at 3 mg/kg […] (0-5 hr)
Type: ADME, organism-based, Urine
Parameters: dose 3 mg/kg
Conditions: not given
Outline: as §3

Structure (SMILES)	Diuretic activity
NS(=O)(=O)c1cc2c(cc1Cl)NCNS2(=O)=O [HYDROCHLOROTHIAZIDE]	0.34

Tested on: Canis familiaris
Assay: Oral diuretic activity was evaluated by measuring Cl- excretion in dog at 0.3 mg/kg after […] (0-6 hr)
Type: ADME, organism-based, Canis lupus familiaris, Urine
Parameters: dose 0.3 mg/kg, route intraperitoneal
Conditions: in vivo

Structure (SMILES)	Diuretic activity
NS(=O)(=O)c1cc2c(cc1Cl)NCNS2(=O)=O [HYDROCHLOROTHIAZIDE]	8.57

Tested on: Canis familiaris
Assay: Oral diuretic activity was evaluated by measuring K+ excretion in dog at 1 mg/kg after ip administration (0-6 hr)
Type: ADME, organism-based, Canis lupus familiaris, Urine
Parameters: dose 1 mg/kg, route intraperitoneal
Conditions: in vivo
Outline: as §2

Structure (SMILES)	Diuretic activity
NS(=O)(=O)c1cc2c(cc1Cl)NCNS2(=O)=O [HYDROCHLOROTHIAZIDE]	4.8

Tested on: Rattus norvegicus
Assay: Maximum fall in mean arterial blood pressure was measured in SH rats when compound was administered at 10 mg/kg perorally
Type: functional
Conditions: route oral

Structure (SMILES)	MAP [mmHg]
NS(=O)(=O)c1cc2c(cc1Cl)NCNS2(=O)=O [HYDROCHLOROTHIAZIDE]	14

Tested on: Canis familiaris
Assay: Oral diuretic activity was evaluated by measuring K+ excretion in dog at 10 mg/kg after ip administration (0-6 hr)
Type: ADME, organism-based, Canis lupus familiaris, Urine
Parameters: dose 10 mg/kg, route intraperitoneal
Conditions: in vivo
Outline: as §2

Structure (SMILES)	Diuretic activity
NS(=O)(=O)c1cc2c(cc1Cl)NCNS2(=O)=O [HYDROCHLOROTHIAZIDE]	7.1

Tested on: Rattus norvegicus
Assay: Oral diuretic activity was evaluated by measuring Cl- excretion in Rat at 3 mg/kg […] (0-5 hr)
Type: ADME, organism-based, Urine
Parameters: dose 3 mg/kg, route intraperitoneal
Conditions: in vivo

Structure (SMILES)	Diuretic activity
NS(=O)(=O)c1cc2c(cc1Cl)NCNS2(=O)=O [HYDROCHLOROTHIAZIDE]	1.54

Tested on: Canis familiaris
Assay: Oral diuretic activity was evaluated by measuring Cl- excretion in dog at 5 mg/kg after […] (0-6 hr)
Type: ADME, organism-based, Canis lupus familiaris, Urine
Parameters: dose 5 mg/kg, route intraperitoneal
Conditions: in vivo

Structure (SMILES)	Diuretic activity
NS(=O)(=O)c1cc2c(cc1Cl)NCNS2(=O)=O [HYDROCHLOROTHIAZIDE]	26.3

Tested on: Rattus norvegicus
Assay: Oral diuretic activity was evaluated by measuring Na+ excretion in Rat at 9 mg/kg after […] (0-5 hr)
Type: ADME, organism-based, Urine
Parameters: dose 9 mg/kg
Conditions: in vivo, ip
Outline: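 Female Charles-River rats (150–170 g) were kept overnight on a sugar diet with water ad libitum. Compound was dissolved in DMF, then diluted with water containing Tween 80 (3 drops/100 mL) to a final 4% DMF, and given po in 5.0 mL. Rats were housed three per metabolism cage. Urine from 0–5 h was analysed for Na+, K+ and Cl−, with concurrent placebo controls. Values are mequiv × 100 per cage, geometric mean of three cages per dose.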

Structure (SMILES)	Diuretic activity
NS(=O)(=O)c1cc2c(cc1Cl)NCNS2(=O)=O [HYDROCHLOROTHIAZIDE]	1.12

Tested on: Rattus norvegicus
Assay: Oral diuretic activity was evaluated by measuring K+ excretion in Rat at 81 mg/kg after […] (0-5 hr)
Type: ADME, organism-based, Urine
Parameters: dose 81 mg/kg
Conditions: not given
Outline: as §3

Structure (SMILES)	Diuretic activity
NS(=O)(=O)c1cc2c(cc1Cl)NCNS2(=O)=O [HYDROCHLOROTHIAZIDE]	0.37
